Test results published in ChEMBL document CHEMBL1152281, “2-Alkylamino- and alkoxy-substituted 2-amino-1,3,4-oxadiazoles-O-Alkyl benzohydroxamate esters replacements retain the desired inhibition and selectivity against MEK (MAP ERK kinase)” (Bioorg Med Chem Lett, 2008).
Converted amounts (≈) assume the structure as drawn. The source made the active and inactive calls. No cut-off for these calls is given here.

Experiments:
[1] = Solubility in sodium phosphate buffer at pH 6.5 by HPLC
[2] = Metabolic stability in human liver microsomes assessed as half life
Colon 26 [3] = assay: Antitumor activity against mouse Colon 26 cells implanted in mouse assessed as 50% decrease in tumor mass at 100 mg/kg, po administered BID on day 9 to day 15; format: functional, organism-based; parameters: dose 100 mg/kg
Colon 26 [4] = assay: Antitumor activity against mouse Colon 26 cells implanted in mouse at 100 mg/kg, po administered BID on day 9 to day 15; format: functional
Colon 26 [5] = assay: Antitumor activity against mouse Colon 26 cells implanted in mouse assessed as <62 mg decrease in tumor mass at 100 mg/kg, po administered BID on day 9 to day 15; format: functional, organism-based; parameters: dose 100 mg/kg
Mus musculus [6] = assay: Toxicity in mouse Colon 26 cells implanted mouse assessed as body weight loss at 100 mg/kg, po administered BID on day 9 to day 15; format: organism-based; parameters: dose 100 mg/kg, route oral; conditions: in vivo
Outline: (§1)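 Mice bearing subcutaneous Colon 26 tumours were gavaged daily or BID on days 9–15 (3 per group). Toxicity was taken as maximum treatment-related weight loss, expressed as percent of mean group weight at initial treatment, with the day of maximum loss recorded; a net weight gain is noted as "+". Vehicle was 5% EtOH + 5% Tween 80 in saline.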

Colon 26 [7] = assay: Antitumor activity against mouse Colon 26 cells implanted in mouse assessed as 50% decrease in tumor mass at 50 mg/kg, po administered BID on day 9 to day 15; format: functional, organism-based; parameters: dose 50 mg/kg
Mus musculus [8] = assay: Ex vivo inhibition of MEK in mouse Colon 26 cells implanted mouse assessed as suppression of ERK-phosphorylation at 12.5 mg/kg, po after 10 hrs by Western blot; format: functional, organism-based; parameters: dose 12.5 mg/kg
Outline: (§2)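 Mice bearing subcutaneous colon 26 tumours received a single oral dose. At each time point tumours were excised, and p-ERK levels were measured by Western blot against vehicle-treated controls.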

Mus musculus [9] = assay: Toxicity in mouse Colon 26 cells implanted mouse assessed as body weight loss at 300 mg/kg, po administered on day 9 to day 15; format: organism-based; parameters: dose 300 mg/kg, route oral; conditions: in vivo; outline: as §1
Colon 26 [10] = assay: Antitumor activity against mouse Colon 26 cells implanted in mouse assessed as <62 mg decrease in tumor mass at 100 mg/kg, po administered on day 9 to day 15; format: functional, organism-based; parameters: dose 100 mg/kg
Colon 26 [11] = assay: Antitumor activity against mouse Colon 26 cells implanted in mouse at 50 mg/kg, po administered BID on day 9 to day 15; format: functional
Mus musculus [12] = assay: Toxicity in mouse Colon 26 cells implanted mouse assessed as increase in body weight at 50 mg/kg, po administered BID on day 9 to day 15; format: organism-based; parameters: dose 50 mg/kg, route oral; conditions: in vivo; outline: as §1
Mus musculus [13] = assay: Ex vivo inhibition of MEK in mouse Colon 26 cells implanted mouse assessed as suppression of ERK-phosphorylation at 100 mg/kg, po after 10 hrs by Western blot; format: functional, organism-based; parameters: dose 100 mg/kg; outline: as §2
Colon 26 [14] = assay: Antitumor activity against mouse Colon 26 cells implanted in mouse at 100 mg/kg, po administered on day 9 to day 15; format: functional
Mus musculus [15] = assay: Toxicity in mouse Colon 26 cells implanted mouse assessed as increase in body weight at 100 mg/kg, po administered BID on day 9 to day 15; format: organism-based; parameters: dose 100 mg/kg, route oral; conditions: in vivo; outline: as §1
Colon 26 [16] = assay: Antitumor activity against mouse Colon 26 cells implanted in mouse at 200 mg/kg, po administered on day 9 to day 15; format: functional
Mus musculus [17] = assay: Toxicity in mouse Colon 26 cells implanted mouse assessed as increase in body weight at 100 mg/kg, po administered on day 9 to day 15; format: organism-based; parameters: dose 100 mg/kg, route oral; conditions: in vivo; outline: as §1
Colon 26 [18] = assay: Antitumor activity against mouse Colon 26 cells implanted in mouse assessed as <62 mg decrease in tumor mass at 150 mg/kg, po administered BID on day 9 to day 15; format: functional, organism-based; parameters: dose 150 mg/kg
Colon 26 [19] = assay: Antitumor activity against mouse Colon 26 cells implanted in mouse assessed as <62 mg decrease in tumor mass at 50 mg/kg, po administered BID on day 9 to day 15; format: functional, organism-based; parameters: dose 50 mg/kg
Colon 26 [20] = assay: Antitumor activity against mouse Colon 26 cells implanted in mouse at 300 mg/kg, po administered on day 9 to day 15; format: functional
Mus musculus [21] = assay: Toxicity in mouse Colon 26 cells implanted mouse assessed as body weight loss at 150 mg/kg, po administered BID on day 9 to day 15; format: organism-based; parameters: dose 150 mg/kg, route oral; conditions: in vivo; outline: as §1
Mus musculus [22] = assay: Toxicity in mouse Colon 26 cells implanted mouse assessed as body weight loss at 200 mg/kg, po administered on day 9 to day 15; format: organism-based; parameters: dose 200 mg/kg, route oral; conditions: in vivo; outline: as §1
Colon 26 [23] = assay: Antitumor activity against mouse Colon 26 cells implanted in mouse assessed as <62 mg decrease in tumor mass at 300 mg/kg, po administered on day 9 to day 15; format: functional, organism-based; parameters: dose 300 mg/kg
Colon 26 [24] = assay: Antitumor activity against mouse Colon 26 cells implanted in mouse at 150 mg/kg, po administered BID on day 9 to day 15; format: functional

COCCCNc1nnc(-c2ccc(F)c(F)c2Nc2ccc(I)cc2F)o1
solubility [1]: < 3 µg/mL
half-life [2]: 35 min

OCCCCCNc1nnc(-c2ccc(F)c(F)c2Nc2ccc(I)cc2F)o1
solubility [1]: < 3 µg/mL
half-life [2]: 40 min

OCCNc1nnc(-c2ccc(F)c(F)c2Nc2ccc(I)cc2F)o1
solubility [1]: < 3 µg/mL
half-life [2]: 40 min

OCCCCNc1nnc(-c2ccc(F)c(F)c2Nc2ccc(I)cc2F)o1
solubility [1]: < 3 µg/mL
half-life [2]: 40 min

O=C(NOCC1CC1)c1ccc(F)c(F)c1Nc1ccc(I)cc1Cl [CI-1040]
Activity (Colon 26 [3]): inactive
LCK (Colon 26 [4]): 0.1
Activity (Colon 26 [5]): inactive
half-life [2]: 8 min
Activity (Mus musculus [6]): 4.8%

NCCCNc1nnc(-c2ccc(F)c(F)c2Nc2ccc(I)cc2F)o1
solubility [1]: 5.4 µg/mL (≈ 11 µM)
half-life [2]: 40 min

Fc1cc(I)ccc1Nc1c(-c2nnc(NCCCN3CCOCC3)o2)ccc(F)c1F
solubility [1]: < 3 µg/mL
half-life [2]: 40 min

Nc1nnc(-c2ccc(F)c(F)c2Nc2ccc(I)cc2F)o1
solubility [1]: < 3 µg/mL

CCN(CC)CCCNc1nnc(-c2ccc(F)c(F)c2Nc2ccc(I)cc2F)o1
solubility [1]: < 3 µg/mL
half-life [2]: 40 min

CNCCNc1nnc(-c2ccc(F)c(F)c2Nc2ccc(I)cc2F)o1
Activity (Colon 26 [7]): inactive
Activity (Mus musculus [8]): Active
Activity (Mus musculus [9]): 4.5%
Activity (Colon 26 [10]): inactive
LCK (Colon 26 [11]): 0.1
Activity (Mus musculus [12]): Toxic
LCK (Colon 26 [4]): 0.2
Activity (Mus musculus [13]): Active
LCK (Colon 26 [14]): 0
Activity (Mus musculus [15]): Toxic
LCK (Colon 26 [16]): 0.3
solubility [1]: 6.7 µg/mL (≈ 13.7 µM)
Activity (Mus musculus [17]): Toxic
Activity (Colon 26 [18]): Active
Activity (Colon 26 [5]): Active
Activity (Colon 26 [19]): inactive
LCK (Colon 26 [20]): 0.3
Activity (Mus musculus [21]): 4%
Activity (Mus musculus [22]): 0.1%
half-life [2]: 40 min
Activity (Colon 26 [23]): Active
LCK (Colon 26 [24]): 0.4

OCCCNc1nnc(-c2ccc(F)c(F)c2Nc2ccc(I)cc2F)o1
solubility [1]: < 3 µg/mL
half-life [2]: 40 min

NCCNc1nnc(-c2ccc(F)c(F)c2Nc2ccc(I)cc2F)o1
solubility [1]: < 3 µg/mL
half-life [2]: 40 min
